Hits are enriched below; roughly 0.77% of the tested compounds scored in any of these assays.
hIAP inh: human IAP inhibition; purified IAP, CDP-Star luminescence, 30 min; inhibition, % at 10 µM; actives 0.12% (n = 330,000); AID 2544;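 active = inhibition reaching a set limit with compound at 10 µM in the primary screen, cut at about 35% in these data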;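 note: plate controls were DMSO wells with enzyme for no effect and no-enzyme buffer wells for full effect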
Target sequence (P09923 whole entry, looked up): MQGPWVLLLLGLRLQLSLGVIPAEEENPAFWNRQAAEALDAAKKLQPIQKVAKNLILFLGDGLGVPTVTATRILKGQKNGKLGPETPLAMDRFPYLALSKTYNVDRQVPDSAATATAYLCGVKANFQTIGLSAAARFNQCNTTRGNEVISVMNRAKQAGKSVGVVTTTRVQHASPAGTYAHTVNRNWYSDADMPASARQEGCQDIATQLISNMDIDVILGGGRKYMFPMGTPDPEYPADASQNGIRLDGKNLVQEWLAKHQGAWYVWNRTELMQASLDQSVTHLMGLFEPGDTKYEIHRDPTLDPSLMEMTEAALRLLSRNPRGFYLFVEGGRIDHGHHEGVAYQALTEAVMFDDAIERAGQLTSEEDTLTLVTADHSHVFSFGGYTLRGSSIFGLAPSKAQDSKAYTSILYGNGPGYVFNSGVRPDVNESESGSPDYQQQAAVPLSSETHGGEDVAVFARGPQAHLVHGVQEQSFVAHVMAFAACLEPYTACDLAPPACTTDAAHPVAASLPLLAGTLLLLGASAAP
bIAP activator: intestinal alkaline phosphatase (bovine) activation; actives 0.17% (n = 200,000); activation factor at 20 µM; purified bovine IAP, CDP-star luminescence, 30 min; stronger effect = higher value; fold of DMSO-control signal, blank-subtracted; AID 1016;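 active = activation factor of 2 or more at 20 µM, a signal rise over negative controls twice the positive control's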
bIAP inhibitor: blocks bovine intestinal alkaline phosphatase activity | inhibition, % at 20 µM | purified bovine IAP, CDP-star luminescence, 30 min | 190,000 tested, under 10 active;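 active = over 50% inhibition of intestinal alkaline phosphatase at 20 µM in the single-dose screen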
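System: purified bovine intestinal alkaline phosphatase (IAP) enzyme; Input: IAP diluted 1/65,000,000 in the well; Measured by: CDP-star luminescence signal; Compound dosing: 20 µM single dose; Incubation: 30 min reaction at room temperature.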
mIAP act: increases mouse intestinal alkaline phosphatase activity | muIAP, CDP-Star luminescence, 30 min; stronger effect = higher value; 1 = vehicle-only enzyme signal, 0 = enzyme-free wells | activation factor at 10 µM | actives 0.24% (n = 330,000);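 active = activation factor of at least 2 at 20 µM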
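System: Mouse IAP enzyme | Also added: CDP-Star substrate | Dosing: Compounds dispensed in DMSO | Schedule: 30 min enzyme-substrate-compound incubation at room temperature | Technique: Chemiluminescence readout | Control set: DMSO-only wells and no-enzyme negative control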
hIAP act: increases human intestinal alkaline phosphatase activity. actives 0.16% (n = 330,000). purified human IAP, CDP-Star luminescence, 30 min; stronger effect = higher value; 1 = vehicle-only enzyme, 0 = enzyme-free background. P09923. activation factor at 10 µM;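 active = activation factor of the enzyme at least 2-fold when tested at 20 µM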
mIAP block: blocks mouse intestinal alkaline phosphatase; purified mouse IAP, CDP-Star luminescence, 30 min; inhibition, % at 10 µM; actives 0.2% (n = 330,000); AID 2806;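 active = inhibition of at least 40% at 10 µM in the primary screen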;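 note: plate controls were DMSO with enzyme for no effect and no enzyme wells for full effect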
Starred values were filed as active, the others as inactive; / = no result shown.

SMILES	hIAP inh	bIAP activator	bIAP inhibitor	mIAP act	hIAP act	mIAP block
Cc1cc(C)c(C(=O)Nc2ccc(Br)c(C(F)(F)F)c2)c(C)c1	-7	1.1	-9	2.1*	1.1	-114
CSc1nnc(-c2ccco2)c(-c2ccco2)n1	4	0.9	14	0.55	0.96	46*
Cc1csc(N)n1	-2	0.9	12	0.97	1	3
Fc1cc(Br)ccc1NC(=S)NCCc1ccccc1	-8	0.9	8	2.2*	1.1	-119
Cc1ccc(C2(C)NC(=O)N(CC(=O)c3ccc(Cl)s3)C2=O)cc1 (stereo unspecified)	-6	2*	-97	0.85	1.1	15
O=C1CCCc2ccccc2N1	-22	1	-2	0.96	1.2	4
CCOC(=O)C1=C(COC(=O)C2CC(=O)N(CCc3ccccc3)C2)NC(=O)NC1C (stereo unspecified)	6	/	/	0.96	0.94	4
S=C(Nc1ccc(Nc2ccccc2)cc1)NC1CCCCCC1	-3	0.9	11	1.2	1	-19
O=C(NCC1CCCO1)c1ccc(-c2ccccc2Cl)o1 (stereo unspecified)	-10	/	/	1	1.1	-3
CCSc1nc2c(c(=O)[nH]c(=O)n2C)n1C/C=C(/C)Cl	5	0.9	10	0.94	0.95	6
Cc1cccc(CSc2nc3ccccc3c(=O)n2C)c1	18	/	/	0.96	0.81	4
COC(=O)c1ccc(NC(=S)NC2CCCCC2C)cc1 (stereo unspecified)	-14	1.3	-32	2.6*	1.1	-157
CC(Sc1nnc(-c2ccco2)o1)C(=O)Nc1ccc(OC(F)F)cc1 (stereo unspecified)	-10	/	/	0.49	1.1	51*
O=C(N/N=C/c1cc(Br)cc(Br)c1O)c1cccc(S(=O)(=O)N2CCOCC2)c1	-47	/	/	0.59	1.5	41*
N#CC1=C(S)N(c2ccccc2)C(c2ccc(-c3cc(Cl)ccc3Cl)o2)NC1=O (stereo unspecified)	5	2*	-101	0.83	0.95	16
CC(=O)Nc1ccc(NC(=O)Nc2ccc3c(c2)N(C)C(=O)CS3)cc1	6	1	-2	1.4	0.94	-36
Cn1c(=O)[nH]c(=O)c2c1nc(NCCCn1ccnc1)n2CCOc1ccccc1	-14	3.9*	-290	1.1	1.1	-7
Cc1ccc(OCCC(=O)N(CCC(C)C)c2c(N)n(Cc3ccccc3)c(=O)[nH]c2=O)cc1	-8	/	/	1	1.1	-5
COc1ccc(NC(=S)NCc2ccc3c(c2)OCO3)cc1	5	0.7	27	1.1	0.95	-6
COc1ccc(CNC(=O)c2cc(-c3ccccc3O)n[nH]2)cc1	6	1	-5	1.5	0.94	-54
COc1ccc(C)cc1NC(=O)CN1CCCC1c1ccc2c(c1)OCCCO2 (stereo unspecified)	6	/	/	0.92	0.94	8
Cc1cccc(-n2ncc3c2CCCC3NC(=O)CCN2Cc3ccccc3C2=O)c1C (stereo unspecified)	-6	/	/	1	1.1	-4
COc1ccc(S(=O)(=O)N(C)C[C@H]2Oc3ccc(NC(=O)Nc4ccc5c(c4)OCO5)cc3CC(=O)N([C@@H](C)CO)C[C@@H]2C)cc1	-18	/	/	1.4	1.2	-44
Cc1cccc(C(C)C)c1NC(=O)COC(=O)Cc1ccsc1	12	4.1*	-307	0.99	0.88	1
Cc1c(CCOC(=O)C23CC4CC(CC(C)(C4)C2)C3)sc[n+]1CC(=O)c1ccccc1	16	0.7	29	0.57	0.84	43*
SMILES	hIAP inh	bIAP activator	bIAP inhibitor	mIAP act	hIAP act	mIAP block
COc1ccc(-c2[nH]ncc2C2N=C(N)Nc3nc4ccccc4n32)cc1 (stereo unspecified)	-57	2.2*	-120	1.2	1.6	-24
COc1ccc(NC(=O)N(C)C[C@H]2Oc3ccc(NC(=O)NC4CCCCC4)cc3C(=O)N([C@H](C)CO)C[C@@H]2C)cc1	4	/	/	2.1*	0.96	-105
CC(C)OC(=O)Nc1ccc2c(c1)N(C(=O)CCN1CCOCC1)c1ccccc1CC2	-2	1.1	-12	1	1	-4
Cc1cccc2cc(/C=N/NC(=O)c3ccccc3O)c(Cl)nc12	10	1	2	0.86	0.9	14
NS(=O)(=O)c1ccc2c(c1)C1C=CCC1C(C1CC=CCC1)N2 (stereo unspecified)	-3	0.8	21	0.44	1	56*
FC(F)Sc1ccc(NC(=S)NC2CCCC2)cc1	-17	0.8	16	2.6*	1.2	-156
COC(=O)c1ccc(NC(=O)Nc2ccc(F)cc2F)cc1	-4	1	-5	1.8	1	-80
